ROMK primary = ROMK potassium channel modulators, primary screen, cell-based, thallium flux, MLSMR library; Tet-inducible ROMK, thallium flux fluorescence; actives lie on both sides; B-score at 10 µM; 2% of 130,000 active; ATP-sensitive inward rectifier potassium channel 1 (Homo sapiens), P48048;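 active = signal ratio slope over the read window, or its plate-corrected B-score, at least 3 SD from the plate mean, either direction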;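 also: B-score of the F/F0 ratio slope over 7 to 12 s after thallium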
Target sequence (P48048 whole entry, looked up): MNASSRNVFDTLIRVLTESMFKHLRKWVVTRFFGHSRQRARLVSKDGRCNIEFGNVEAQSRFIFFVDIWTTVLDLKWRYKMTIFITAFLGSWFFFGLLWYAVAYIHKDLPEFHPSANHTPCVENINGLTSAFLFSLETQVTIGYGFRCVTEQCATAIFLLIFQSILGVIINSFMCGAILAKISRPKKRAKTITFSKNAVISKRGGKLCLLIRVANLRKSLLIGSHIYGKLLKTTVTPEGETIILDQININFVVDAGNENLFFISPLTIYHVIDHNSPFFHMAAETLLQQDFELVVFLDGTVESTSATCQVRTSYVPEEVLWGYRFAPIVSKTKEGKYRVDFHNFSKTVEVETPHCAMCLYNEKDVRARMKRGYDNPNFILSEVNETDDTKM
Dynein transport = inhibitors of GR-EGFP nuclear translocation, primary screen, dynein cargo transport inhibitor project, imaging, high-content, 3617.4 mouse cells. test concentration mostly 20 µM; stimulated with dexamethasone, 1 µM; stronger effect = lower value. z-score, hits read low. 0.47% of 220,000 active. AID 1381, 2008;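 active = plate z-score of nuclear minus cytoplasmic receptor signal below a set negative limit, without overly bright fluorescence or cell loss, cut at about -3.5 in these data, passing the limit was not always enough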;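 also: z-score of nuclear minus cytoplasmic ring GR-EGFP intensity difference per well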
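Also added: dexamethasone, 1.0 µM final. Medium: tet-free, stripped-serum medium. Detection: fixed, Hoechst-stained cells imaged at 10x for EGFP. Read-out: nuclear-to-cytoplasmic GR-EGFP distribution per well. Times: induction 48 h, compound 1 h, agonist 30 min.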
KCC2 mod = KCC2 cotransporter modulators, thallium flux, primary screen, cell-based, HEK293 KCC2, FluoZin-2 fluorescence, MLSMR | KCC2 cells, thallium flux FluoZin-2 fluorescence | B-score of Tl+ flux slope (higher = more flux/activation; lower = inhibition) at 10 µM | 2.2% of 190,000 active | AID 1456, 2008;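 active = thallium flux slope and its plate-corrected score both differing from the plate sample mean at a set confidence after two filtering rounds, in either direction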;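 also: slope of fluorescence scaled to starting intensity during 10 to 20 s after thallium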
DTT redox prof = compounds producing H2O2 with reducing agent – biochemical, NIH compound library profiling, artefact control for MLSCN library redox annotation, primary screen. DTT-dependent redox cycling H2O2, phenol red/HRP absorbance; 100% = 100 µM peroxide control, 0% = buffer. activation, % at 10 µM. 0.03% of 200,000 active. AID 878, 2007;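 active = activation of at least 50% relative to the plate's high and low controls in the primary single-dose screen; inactive = activation below 50%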;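 also: compound incubated with DTT at 0.8 mM final as the reducing agent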
Autophagy HCS = autophagy modulators in MEF cells, primary screen, imaging, high-content, MEF GFP-LC3. calls only at 10 µM (by protocol). 0.98% of 190,000 active. AID 463193, 2010. MEF GFP-LC3 puncta imaging; test concentration mostly 10 µM;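 active = percentage of spot-positive cells more than 3 SD above its plate mean, without a fluorescence outlier flag or 80% toxicity; inconclusive = no clear call, values can overlap the other calls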;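 also: spot-positive cell cutoff set from DMSO-treated cells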
ROMK retest = ROMK channel modulator hit retest, confirmation, cell-based, thallium flux, duplicate, resupplied hits; AID 1917, 2009; normalized thallium flux (F/F0 slope) at 10 µM; shares compounds with ROMK primary; 54% of 3,000 active; fluorescence ratio; stronger effect = lower value;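 active = Flux at 10 µM at least 3 SD below or above vehicle control mean in one or both replicates; inconclusive = no clear call, values can overlap the other calls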
Numbers without * were called inactive; i = inactive; ? = inconclusive; . = no result shown; + = active, no number. A selection: hits, their analogues and other compounds. The true share with any hit is near 4.1%.

SMILES | ROMK primary | Dynein transport | KCC2 mod | DTT redox prof | Autophagy HCS | ROMK retest
CCOC(=O)c1sc2nc(COC(=O)c3c(F)cccc3F)[nH]c(=O)c2c1C | -2.4* | 0.45 | 1.1 | -3 | i | 0.09
O=C(O)CCCCCN1C(=O)/C(=C\c2ccncc2)SC1=S | -4.1* | 1.7 | 0.79 | -1 | i | 0.049*
Cc1cc(C(C)(C)C)oc1C(=O)N(CC(=O)NC1CCCC1)Cc1ccccc1Cl | . | 0.029 | . | -2 | i | 0.054*
CC(=O)Nc1nc2ccc(NC(=O)c3ccco3)cc2s1 | 0.042 | -0.095 | 0.1 | 0 | i | .
Cc1cc2[nH]c(=S)[nH]c2cc1C | 0.77 | 0.26 | 0.17 | 0 | i | .
COc1ccc(N(CC(=O)Nc2ccc(C(N)=O)cc2)S(=O)(=O)c2ccc(C)c([N+](=O)[O-])c2)cc1 | 0.019 | -0.27 | -1.1 | -1 | i | .
CNC(=O)c1sccc1-n1cccc1 | 2.9* | 0.29 | 1.1 | 0 | i | 0.076
COc1ccc(CNc2cc(NCCCO)c([N+](=O)[O-])c3nonc23)cc1 | -1.5 | -0.58 | -0.58 | 0 | i | .
COC(=O)c1c(NC(=O)CCC(=O)O)sc(Cc2ccccc2)c1C | 1.5 | -0.89 | -0.91 | . | . | .
CCOC(=O)CCCOC(=O)c1ccc(S(=O)(=O)N(C)C)cc1 | . | 0.43 | 0.088 | 2 | i | 0.08
Cc1nc2nc(-c3cccs3)cn2nc1C | -8.5* | -0.49 | i | 2 | i | 0.042*
O=C(O)CC1SC(N/N=C/c2ccc(Br)cc2)NC1=O (stereo unspecified) | -0.12 | -0.0062 | 1.4 | -2 | i | .
O=C(CCn1c(=O)oc2ccccc21)N1CCN(C(c2ccccc2)c2ccccc2)CC1 | -2.8* | 0.45 | . | 0 | i | 0.059*
O=C(NC1=NCCS1)NC12CC3CC(CC(C3)C1)C2 | . | -1.1 | 0.016 | 2 | i | 0.066*
Cc1ccc(C(C(=O)NC2CCCCC2)N(Cc2ccco2)C(=O)Cc2c[nH]c3ccccc23)o1 (stereo unspecified) | . | -0.33 | . | 2 | i | ?
COc1ccccc1/C=C/C=C1N=C(/C=C/c2ccc(Cl)cc2)OC/1=O | -2.6* | -0.5 | 0.81 | 0 | i | 0.063*
CCCc1cc(C(=O)Nc2ccccc2SC)no1 | . | 2.7 | 0.00079 | -1 | i | ?
CNC(=S)N(Cc1ccccc1)Cc1cccnc1 | -12* | 1.4 | -1.5 | . | . | 0.071
CN(c1ccccc1)S(=O)(=O)c1cccc(NC(=O)c2ccc3ncsc3c2)c1 | . | 0.13 | . | . | . | 0.067*
Cc1cc(C)nc(SCC(=O)c2cc3ccccc3oc2=O)n1 | -4.1* | 1.8 | -0.26 | 1 | i | 0.06*
Cn1cnnc1Sc1ccc(C(=O)NCCC(c2ccccc2)c2ccccc2)cc1[N+](=O)[O-] | -0.38 | -0.73 | -0.96 | 0 | i | .
COc1cc(C(=O)Nc2ccc3c(c2)CCN3C(C)=O)cc(OC)c1OC | 4.5* | -0.25 | 1.9 | -2 | i | 0.079
CCCCN(Cc1ccccc1)C(=O)CCN1C(=O)C2C3C=CC(C3)C2C1=O (stereo unspecified) | 0.49 | 0.47 | 0.69 | -3 | i | .
COc1ccc(C2=NOC(C(=O)Nc3cccnc3)C2)cc1OC (stereo unspecified) | . | 0.91 | 0.099 | . | . | .
S=C(Nc1ccc(Cl)c(Cl)c1)NN1CCOCC1 | . | -0.87 | 0.83 | 1 | i | .
SMILES | ROMK primary | Dynein transport | KCC2 mod | DTT redox prof | Autophagy HCS | ROMK retest
COc1cc(N2C(=O)c3ccccc3C2=O)c(Cl)cc1C(=O)OCC(=O)N(C)C | 1.2 | -0.38 | 0.68 | 0 | i | .
CCc1c(C)nc(SCC(=O)N2CCCCC2CC)[nH]c1=O (stereo unspecified) | -0.029 | -0.56 | -1.5 | . | . | .
Cc1ccc(OCCCC(=O)NC(C)c2ccccc2)cc1 (stereo unspecified) | 3.2* | 0.38 | . | 0 | i | 0.092
COc1cc(NC(=O)C2CCN(S(=O)(=O)c3ccc(Cl)cc3)CC2)ccc1-n1cnnn1 | . | -0.23 | 0.02 | 2 | i | 0.053*
Oc1c(C=NCc2ccc(F)cc2)[nH]c2ccc(Br)c(Cl)c12 | -5.2* | -3.1 | . | 1 | + | 0.047*
O=C(O/N=C1/CCCc2occc21)c1ccc(Cl)cc1Cl | -0.58 | -0.76 | 0.042 | . | . | .
O=C(O)c1cccc(CN2C(=O)S/C(=C/c3cccc([N+](=O)[O-])c3)C2=O)c1 | -12* | -1.6 | -1.4 | . | . | 0.03*
Cc1cccn2cc(CCNS(=O)(=O)c3cccc([N+](=O)[O-])c3)nc12 | -0.63 | -0.59 | -1.6 | . | . | .
O=[N+]([O-])c1cc(-c2ncccn2)c([N+](=O)[O-])s1 | -1.2 | -3.9* | -3.1 | -1 | i | 0.06*
Nc1cc(=O)[nH]c(SCC(=O)Nc2cc([N+](=O)[O-])ccc2Cl)n1 | -0.64 | 1.2 | -0.23 | -2 | i | .
CN(C)CCNC(=O)c1cc(Br)ccc1Cl | . | 0.19 | 0.39 | 1 | i | .
Cc1cc(C)n(-c2ccc(C(=O)OCC(=O)Nc3ccc(S(=O)(=O)N4CCCCC4)cc3)cc2)n1 | 2* | 0.25 | -0.17 | 0 | i | 0.078
CC(=Nc1cccc(O)c1)c1sc2ccccc2c1O | -2.4* | -0.91 | . | 0 | i | 0.058*
Cc1cc(C)n2cc(CSc3nncn3C)nc2n1 | . | 1 | 0.5 | -1 | i | .
COc1cc2c(cc1OC)CN(c1nc(-c3cccnc3)nc3ccccc13)CC2 | -0.16 | 0.12 | -1.8 | -1 | i | 0.08
CC(C)(C)c1ccc(CSc2nnc(-c3ccccn3)n2Cc2ccco2)cc1 | -0.14 | -1.3 | -1.9 | -1 | i | .
CC(=O)Nc1cccc(C(=O)/C=C/c2ccc(C)cc2)c1 | . | -0.34 | 0.68 | 0 | i | .
CC(C)C(=O)N1CCC(c2nc(-c3ccc(S(=O)(=O)N4CCN(C)CC4)cc3)no2)CC1 | 0.044 | -0.63 | -0.35 | -1 | i | 0.09
COc1ccc(S(=O)(=O)n2nc(-c3cc(OC)c(OC)c(OC)c3)cc2N)cc1OC | . | -0.12 | -0.28 | 0 | i | .
CN(C)c1ncnc2c1NC1=C(S2)C(=NCCCC(=O)O)CC(C)(C)C1 | . | 1.1 | 0.31 | -6 | i | .
COC(=O)c1ccc(C(=O)Nc2ccc(C(C)C)cc2N)cc1 | 0.53 | -0.047 | -1.4 | -1 | i | .
CN1CCC(NC(=O)c2cccs2)CC1 | . | -0.6 | 0.89 | 0 | . | 0.075
O=C1/C(=C\Nc2ccc(OC(F)(F)F)cc2)CCN1c1ncccn1 | 2.9* | 1.1 | . | 0 | i | 0.083
CCCCOc1ccc2c(c1)/C(=C(\C(Cl)=C(Cl)Cl)[N+](=O)[O-])N2 | -5.6* | -0.26 | -0.1 | 0 | i | 0.054*
